{
  "source": "ChEMBL document CHEMBL3352602",
  "about": "“One-pot synthesis and antiproliferative activity of novel 2,4-diaminopyrimidine derivatives bearing piperidine and piperazine moieties” (Eur J Med Chem, 2014)",
  "note": "pIC50: −log10 of the molar value.",
  "data": [
    {"tested_on": "HepG2", "experiment": "Cytotoxicity against human HepG2 cells after 48 hrs by MTT assay", "assay_type": "functional, cell-based", "conditions": "HepG2, 48 h", "in_short": "(§1)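 MTT assay on cells grown in DMEM with 10% FBS and split at 70-80% confluence by trypsinization. Seeded 1×10^4 cells/well, attached 24 h at 37 °C. Compounds came from 10 mM DMSO stocks diluted in medium to a concentration series, with 0.1% DMSO as negative control. Cells were exposed for 48 h at 37 °C, then given MTT for 4 h. Formazan was dissolved in DMSO and read at 570 nm. IC50 was fitted from % inhibition versus control, mean of three independent experiments.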", "values": [
      {"smiles": "CS(=O)(=O)N1CCC(Nc2ncc(Cl)c(NCc3ccccc3)n2)CC1", "pIC50": "< 3.70"},
      {"smiles": "CN1CCN(c2nccc(NCc3ccccc3)n2)CC1", "pIC50": "< 3.70"},
      {"smiles": "COc1ccc(Nc2nccc(NC3CCN(S(C)(=O)=O)CC3)n2)cc1", "pIC50": 4.06},
      {"smiles": "COc1ccc(Nc2nccc(N3CCN(C)CC3)n2)cc1", "pIC50": "< 3.70"},
      {"smiles": "COc1cccc(Nc2nc(NC3CCN(S(C)(=O)=O)CC3)ncc2Cl)c1", "pIC50": "< 3.70"},
      {"smiles": "COc1ccc(CNc2ccnc(NC3CCN(S(C)(=O)=O)CC3)n2)cc1", "pIC50": 4.29},
      {"smiles": "CS(=O)(=O)N1CCC(Nc2ncc(Cl)c(Nc3ccc(Cl)cc3)n2)CC1", "pIC50": "< 3.70"},
      {"smiles": "CS(=O)(=O)N1CCC(Nc2nccc(Nc3ccc(Cl)cc3)n2)CC1", "pIC50": 4.10},
      {"smiles": "COc1ccccc1CCNc1nccc(N2CCN(C)CC2)n1", "pIC50": "< 3.70"},
      {"smiles": "COc1ccc(CNc2ccnc(N3CCN(C)CC3)n2)cc1", "pIC50": "< 3.70"},
      {"smiles": "COc1cccc(Nc2ccnc(N3CCN(C)CC3)n2)c1", "pIC50": "< 3.70"},
      {"smiles": "CN1CCN(c2ccnc(Nc3ccc(Cl)cc3)n2)CC1", "pIC50": "< 3.70"}
    ]},
    {"tested_on": "A549", "experiment": "Cytotoxicity against human A549 cells after 48 hrs by MTT assay", "assay_type": "functional, cell-based", "conditions": "A549, 48 h", "in_short": "as §1", "values": [
      {"smiles": "CS(=O)(=O)N1CCC(Nc2ncc(Cl)c(NCc3ccccc3)n2)CC1", "pIC50": 4.33},
      {"smiles": "CN1CCN(c2nccc(NCc3ccccc3)n2)CC1", "pIC50": "< 3.70"},
      {"smiles": "COc1ccc(Nc2nccc(NC3CCN(S(C)(=O)=O)CC3)n2)cc1", "pIC50": 4.04},
      {"smiles": "COc1ccc(Nc2nccc(N3CCN(C)CC3)n2)cc1", "pIC50": "< 3.70"},
      {"smiles": "COc1cccc(Nc2nc(NC3CCN(S(C)(=O)=O)CC3)ncc2Cl)c1", "pIC50": "< 3.70"},
      {"smiles": "COc1ccc(CNc2ccnc(NC3CCN(S(C)(=O)=O)CC3)n2)cc1", "pIC50": 4.29},
      {"smiles": "CS(=O)(=O)N1CCC(Nc2ncc(Cl)c(Nc3ccc(Cl)cc3)n2)CC1", "pIC50": "< 3.70"},
      {"smiles": "CS(=O)(=O)N1CCC(Nc2nccc(Nc3ccc(Cl)cc3)n2)CC1", "pIC50": "< 3.70"},
      {"smiles": "COc1ccccc1CCNc1nccc(N2CCN(C)CC2)n1", "pIC50": "< 3.70"},
      {"smiles": "COc1ccc(CNc2ccnc(N3CCN(C)CC3)n2)cc1", "pIC50": "< 3.70"},
      {"smiles": "COc1cccc(Nc2ccnc(N3CCN(C)CC3)n2)c1", "pIC50": "< 3.70"},
      {"smiles": "CN1CCN(c2ccnc(Nc3ccc(Cl)cc3)n2)CC1", "pIC50": "< 3.70"}
    ]},
    {"tested_on": "MDA-MB-231", "experiment": "Cytotoxicity against human MDA-MB-231 cells after 48 hrs by MTT assay", "assay_type": "functional, cell-based", "conditions": "MDA-MB-231, 48 h", "in_short": "as §1", "values": [
      {"smiles": "CS(=O)(=O)N1CCC(Nc2ncc(Cl)c(NCc3ccccc3)n2)CC1", "pIC50": 4.93},
      {"smiles": "CN1CCN(c2nccc(NCc3ccccc3)n2)CC1", "pIC50": "< 3.70"},
      {"smiles": "COc1ccc(Nc2nccc(NC3CCN(S(C)(=O)=O)CC3)n2)cc1", "pIC50": 4.24},
      {"smiles": "COc1ccc(Nc2nccc(N3CCN(C)CC3)n2)cc1", "pIC50": "< 3.70"},
      {"smiles": "COc1cccc(Nc2nc(NC3CCN(S(C)(=O)=O)CC3)ncc2Cl)c1", "pIC50": "< 3.70"},
      {"smiles": "COc1ccc(CNc2ccnc(NC3CCN(S(C)(=O)=O)CC3)n2)cc1", "pIC50": 4.47},
      {"smiles": "CS(=O)(=O)N1CCC(Nc2ncc(Cl)c(Nc3ccc(Cl)cc3)n2)CC1", "pIC50": "< 3.70"},
      {"smiles": "CS(=O)(=O)N1CCC(Nc2nccc(Nc3ccc(Cl)cc3)n2)CC1", "pIC50": "< 3.70"},
      {"smiles": "COc1ccccc1CCNc1nccc(N2CCN(C)CC2)n1", "pIC50": "< 3.70"},
      {"smiles": "COc1ccc(CNc2ccnc(N3CCN(C)CC3)n2)cc1", "pIC50": "< 3.70"},
      {"smiles": "COc1cccc(Nc2ccnc(N3CCN(C)CC3)n2)c1", "pIC50": "< 3.70"},
      {"smiles": "CN1CCN(c2ccnc(Nc3ccc(Cl)cc3)n2)CC1", "pIC50": "< 3.70"}
    ]},
    {"tested_on": "MCF7", "experiment": "Cytotoxicity against human MCF7 cells after 48 hrs by MTT assay", "assay_type": "functional, cell-based", "conditions": "MCF7, 48 h", "in_short": "as §1", "values": [
      {"smiles": "CS(=O)(=O)N1CCC(Nc2ncc(Cl)c(NCc3ccccc3)n2)CC1", "pIC50": 4.49},
      {"smiles": "CN1CCN(c2nccc(NCc3ccccc3)n2)CC1", "pIC50": "< 3.70"},
      {"smiles": "COc1ccc(Nc2nccc(NC3CCN(S(C)(=O)=O)CC3)n2)cc1", "pIC50": "< 3.70"},
      {"smiles": "COc1ccc(Nc2nccc(N3CCN(C)CC3)n2)cc1", "pIC50": "< 3.70"},
      {"smiles": "COc1cccc(Nc2nc(NC3CCN(S(C)(=O)=O)CC3)ncc2Cl)c1", "pIC50": "< 3.70"},
      {"smiles": "COc1ccc(CNc2ccnc(NC3CCN(S(C)(=O)=O)CC3)n2)cc1", "pIC50": 4.24},
      {"smiles": "CS(=O)(=O)N1CCC(Nc2ncc(Cl)c(Nc3ccc(Cl)cc3)n2)CC1", "pIC50": "< 3.70"},
      {"smiles": "CS(=O)(=O)N1CCC(Nc2nccc(Nc3ccc(Cl)cc3)n2)CC1", "pIC50": "< 3.70"},
      {"smiles": "COc1ccccc1CCNc1nccc(N2CCN(C)CC2)n1", "pIC50": "< 3.70"},
      {"smiles": "COc1ccc(CNc2ccnc(N3CCN(C)CC3)n2)cc1", "pIC50": "< 3.70"},
      {"smiles": "COc1cccc(Nc2ccnc(N3CCN(C)CC3)n2)c1", "pIC50": "< 3.70"},
      {"smiles": "CN1CCN(c2ccnc(Nc3ccc(Cl)cc3)n2)CC1", "pIC50": "< 3.70"}
    ]}
  ]
}
